Measured values as given in the EternaBench riboswitch data.

Tested on: MS2 coat protein
Assay: apparent Kd, MS2 coat protein; higher = weaker binding; RNA-MaP array; FMN 200 µM where present
Procedure, shortened: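 Designs were transcribed by stalled E. coli RNA polymerase on Illumina sequencing-chip clusters. They were titrated with SNAP-549-labelled MS2 coat protein from 0.7 or 1.5 nM, doubling to 3 µM, without and then with constant ligand. Buffer: 100 mM Tris-HCl pH 7.5, 80 mM KCl, 4 mM MgCl2, BSA, DTT, yeast tRNA, Tween-20. Green signal was normalised to red-channel RNA signal and control-cluster median Fmax. Apparent Kd is the median of filtered per-cluster binding-curve fits.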

[1] = designed as: OFF switch for flavin mononucleotide, no ligand
[2] = ligand present: flavin mononucleotide, designed as: OFF switch for flavin mononucleotide
[3] = designed as: ON switch for flavin mononucleotide, no ligand
[4] = ligand present: flavin mononucleotide, designed as: ON switch for flavin mononucleotide

Sequence | apparent Kd [1] | apparent Kd [2] | apparent Kd [3] | apparent Kd [4]
CGCAACAUACAGAAGGAGUAAAGGAGAAGUGUACUAGGAUAUGUUAACAUGAGGAUCACCCAUGUCGUUUGGGAUUUUGUUGCG | 0.383 µM | 0.0993 µM |  | 
AAAAUCUAUAGAGGAUAUCCAUACACUACAUACGGAGAAGGCUAACAAUCAUGAGGACAUGAGGAUCACCCAUGUUGUGACCAU |  |  | 0.0248 µM | 0.0172 µM
UAGUUUUAGCGAGGAUAUCGUAUGUUUAAUUUUUUAUAUUGUUUACAUGAGGAUCACCCAUGUUACGAGAAGGCGCAUGGGAUU |  |  | 0.388 µM | 0.1 µM
UGUGCAGAAGGAUAUGCGUAAUGGCCGUGAGGCCUAGAUCUACAUGAGGAUCACCCAUGUAGAAGGUCUGUACU | 0.0166 µM | 0.0164 µM |  | 
UGGUACAUGGGAGGAUAUCAUGAACUUACAUGAGGAUCACCCAUGUCGAUGGAGACAUCGGAGAUUGAGAAGGCCCAUGUACCU |  |  | 0.0776 µM | 0.0224 µM
CCGCGGCGUGCAGGAUAUGUUACGAUACCUCGGACAGAAGGGCACAUGAGGAUCACCCAUGUAAUAUAUAUGGAACAUAUAUAG | 0.0338 µM | 0.0533 µM |  | 
UCUUAUUGCAAGGAUAUGCAAAUUAUUUUUUAAGCAGAAGGUGCAACAUGAGGAUCACCCAUGUUUCCGGGAAA | 0.0194 µM | 0.111 µM |  | 
GUGGUCAGACAUGAGGAUCACCCAUGUGGAAUAAAUAAGGAGAAGGAUAUGAAAUAUAGGAUAUAUCAGAAGGUCUGGUUGGUG |  |  | 0.0722 µM | 0.0771 µM
AAGAAACAUGAGGAUCACCCAUGUGAGGAUAUGCAAGAAAGAAAGAAAGAAAGAAGAAGCAGAAGGCACAAAGG | 0.0258 µM | 0.0497 µM |  | 
AGUCCUGACGUCAGGAUAUCCGGCCAAUAGGCCAAGGAGAAGGGACAUGAGGAUCACCCAUGUGCUUGGGUCCG | 0.0232 µM | 0.0402 µM |  | 
GCUGGAAAAGGAUAUACAUAACGUGCUUCGGCACGAGAUCUACAUGAGGAUCACCCAUGUAGAAGGUUUCCAGC | 0.014 µM | 0.0302 µM |  | 
CUGAUGUCAGGAUAUCGGUGGCUCACUUGUGUGUGCCAGACCGAGAAGGGACAUGAGGAUCACCCAUGUUUCUA | 0.0211 µM | 0.0934 µM |  | 
GUAGCAUAAUUAGGAUAUUCAGCGAAUAGAUUGACAUGAGGAUCACCCAUGUGGCGAAAGCCUAGGGAGAAGGGAUAAUGCUAC |  |  | 0.254 µM | 0.12 µM
CUUUUGUGAGGAUAUCAGUAGUAAUACAAUAGUAUUAUUACUGAGAAGGCACAUGAGGAUCACCCAUGUUCCUC | 0.0409 µM | 0.125 µM |  | 
CAGUACUGAGGAUAUACAUGAGGAUCACCCAUGUGUUCCAGCUAGGAAACUAGCAAAAGUAGAAGGCUGUACUG | 0.0169 µM | 0.172 µM |  | 
GUUCCACAUGAGGAUCACCCAUGUGAGGAUAUGGAUUCGCUGGCCGUAGCCAGUGGAUCCAGAAGGCGCGUGAU | 0.0774 µM | 0.0966 µM |  | 
GGAUGACAAAGUCAUCCAAUUCGAACAUGAGGAUCACCCAUGUAGGAUAUGCUACACAAAGUGUAGCAGAAGGACAUGUGCUUU | 0.0365 µM | 0.169 µM |  | 
UGUUGUAUUACAGGAUAUCUAUUAUUUUAAUUUAGAGAAGGGUAUUCACAUGAGGAUCACCCAUGUAUAUACGAGGAAGUUGUG |  |  | 0.0529 µM | 0.0572 µM
GUAGCUACUUUUAUACAUGAGGAUCACCCAUGUUACUUGGGUAAGGAUAUUGAUGUUAUGAUUAUCAAGAAGGUACUAUGCUAC |  |  | 0.136 µM | 0.03 µM
GGAUGACAAAGUCAUCCAAUACGAACAUGAGGAUCACCCAUGUAGGAUAUGCUAGUCAAAGACUAGCAGAAGGACAUGUGCCUU | 0.0392 µM | 0.238 µM |  | 
AUUUAAAUGUCAGGAUAUGUCGGUAUAUACUCGGUAGAAGGGAUAAUUAUACUCAAGUACAUGAGGAUCACCCAUGUUAAAUCA |  |  | 0.0211 µM | 0.014 µM
AAUAAACUCACAGGAUAUAGCAGAGGUCGCGUGAACUUACAGGCAACGAUGCUAGAAGGGUGACCACAUGAGGAUCACCCAUGU |  |  | 0.52 µM | 0.145 µM
UGGGCUACCACAGGAUAUGCUACAUGAGGAUCACCCAUGUAAAGAAAAUCGGCAGAAGGGUGGUUAGUGCAGCAUGAAGGAGCC |  |  | 0.0289 µM | 0.0108 µM
CGGUGACGUGUAGGAUAUGGCGCUGGGUUUUGCCCAGAAGGACAUGAGGAUCACCCAUGUGGUAGAGGGCUGGCGGCCGCCCGC | 0.0294 µM | 0.0292 µM |  | 
AAUAAACUAGGAUAUACAUGAGGAUCACCCAUGUGUCGCCACGUGCUUGCUCACUCGUGUAGAAGGAGUACGGA | 0.0385 µM | 0.0731 µM |  | 
UUGGGUUUGCGAGGAUAUCGUAUGUGAUUUGAACGAGAAGGCGCUAUUUAAAUUAUUUUAACAUAACAUGAGGAUCACCCAUGU |  |  | 0.0174 µM | 0.016 µM
CUGCCGUAGGAGAAGGACGGCGGGUUAUUUUUGUACAUGAGGAUCACCCAUGUAGGAUAUCCUACGUCAGGCAACCUACUACAG | 0.00726 µM | 0.0103 µM |  | 
GGUGCGUCUGUGAGGAUAUGCUGGUCCUUGGCUCGGCAGAAGGCACAUGAGGAUCACCCAUGUGGUGUCGUGCC | 0.0185 µM | 0.0346 µM |  | 

Sequence | apparent Kd [1] | apparent Kd [2] | apparent Kd [3] | apparent Kd [4]
AACUCGUCAGGAUAUGCGCGCAGUUAAUACGCUUCGCAAUUGCAGAAGGGACAUGAGGAUCACCCAUGUAAAUA | 0.0321 µM | 0.0331 µM |  | 
UGUCCGAGCAGAGGAUAUUACAUGAGGAUCACCCAUGUAUGAACCAAUAGCUGGAAACAGCAAUGUAAGAAGGCUGCUCCGACA | 0.0122 µM | 0.155 µM |  | 
CUGAGCAAUGUAGGAUAUCGACUGGAUAACAGUCGAGAAGGACAUGAGGAUCACCCAUGUAAAUGAGUGAAUAAUAAAGCUCAG | 1.07 µM | 0.331 µM |  | 
AUCAGCUCGUCAGGAUAUACGUCACUCCGUCAGCAGUGUGGUAAGAUCACAUGAGGAUCACCCAUGUAGAAGGGACGAGCUGAU | 0.0295 µM | 0.253 µM |  | 
UUUAAUCGAAACAUGAGGAUCACCCAUGUGUUGUAAUUAACAUAGGAUAUUUGUAUACUUUUAUAAAAGAAGGAUGAUAAUACU |  |  | 0.0178 µM | 0.013 µM
GCAGGAUAAGUCAGGAUAUACCUAUGGAUACAUAGGUAGAAGGGACAUGAGGAUCACCCAUGUGCCUCGCCUGC | 0.0145 µM | 0.0374 µM |  | 
GUUAAGUGAGGAUAUGGUGAGUAGUGCCUGAGCGCUGCUCACCAGAAGGCACAUGAGGAUCACCCAUGUAUAGC | 0.0157 µM | 0.028 µM |  | 
UGCAUGGUAGGAUAUACGGAACAUUAGGGUUUGUUGUGUGGACAUGAGGAUCACCCAUGUAGAAGGGCCGUGCU | 0.0455 µM | 0.0786 µM |  | 
GGUAUCUCCCGUGAGGAUAUGCGGCGUAGAACAUGAGGAUCACCCAUGUCCUUCGAAUGGGUUACGCAGAAGGCACGACGGUACC |  |  | 0.0333 µM | 0.0185 µM
AGUGUCAUCGAGAAGGCCUCAACAUGAGGAUCACCCAUGUUGUAAUAUGGGAGGAUAUCGAUGAUACAGCUACGUUUCGUAGCG |  |  | 0.0199 µM | 0.00582 µM
GUACAUACAAAGUUACAUGAGGAUCACCCAUGUUUAUUGGGAAGAAGGGUAACAUUAUUAAAUAUAUAGGAUAUUUCACAAUUG |  |  | 0.546 µM | 0.283 µM
UGGUACUAGGGAGGAUAUCGGAAGAUACAUGAGGAUCACCCAUGUUUAAGAAUGCCGAGAGGCAACUAGAAGGCCCUAGUACCU |  |  | 0.00664 µM | 0.00613 µM
AUUUAAUUUAAUAAGAUCACAUGAGGAUCACCCAUGUAUAUAUAGGAUAUCAGCUCGAUUAGAGCUGAGAAGGAUAUAUACUAU | 0.383 µM | 0.322 µM |  | 
CCAUGACCGUAAGCGAUUACCACAUGAGGAUCACCCAUGUACAGAAGGCGGACGUCAUUAUGAACCGAGGAUAUGUACCAGGGU | 0.0922 µM | 0.0121 µM |  | 
GAGUUUACGUUUGUCACUUUGCGAGAGGAUAUGGAAAACUUGACAUGAGGAUCACCCAUGUUUUAUCAGAAGGCUCGAGUACGA |  |  | 0.0102 µM | 0.00609 µM
UUUUAACAUGAGGAUCACCCAUGUGAGGAUAUCGAAAUUUAUAUUUAUAUUAAUUUAACGAGAAGGCACAUUUU | 0.0912 µM | 0.114 µM |  | 
GUUAAUUAGUGAGGAUAUACAGUAUUUAAUACUGUAGAAGGCACAAUCCUCAAGACAUGAGGAUCACCCAUGUGAUAAUAAGCU | 0.0354 µM | 0.139 µM |  | 
AAUUAUUUGUAGAAGGAAGGAGAUUUUGUAUUCUUAGGAUAUACUAUUACAUGAGGAUCACCCAUGUUUGAAGGGUUGCAAUGU | 0.0475 µM | 0.0598 µM |  | 
GAUAGGACAGAGAAGGACGUAGCUAGAGAUACUAGCAUAAAGGUCCAAACAUGAGGAUCACCCAUGUAGGAUAUCUGUCCUAUC | 0.00647 µM | 0.00692 µM |  | 
CCCACGUGUGCAGGAUAUCCCACGAGCGCAACAUGAGGAUCACCCAUGUACCUGAGUCUCGGAACGGAGAAGGGUACAUGUUAU |  |  | 0.432 µM | 0.101 µM
UAAUCUCAGAUAGGAUAUAUAGGAUGAUUUAAGACCGAACAUGAGGAUCACCCAUGUGAUUAUUCGUAGAAGGAUCAAUGACCC |  |  | 0.122 µM | 0.114 µM
CGGGAGCCGAAGGGCGAAAGCCCACAUGAGGAUCACCCAUGUAGAAGGCGGGCCGCAACGCGGCCCGAGGAUAUACAGGCUCCA | 0.00599 µM | 0.0105 µM |  | 
UAUAAUACAUAGGAUAUCGAAUAAAUCAUUUAACGAGAAGGAUGAACAUGAGGAUCACCCAUGUGGUAUCAUGG | 0.263 µM | 0.241 µM |  | 
CGGUGACGUGUAGGAUAUGGAGGUGGGUUUUGGCCAGAAGGACAUGAGGAUCACCCAUGUGGUAGAGGGUUGGCGGCUGCCCGU | 0.0197 µM | 0.0189 µM |  | 
GUUUUUUUUAGUUCAUACUAUAUGAUAGAAGGUGAAAUAUAGACAUGAGGAUCACCCAUGUAAUUCAAGGAUAUGUAGUUACUC |  |  | 0.0351 µM | 0.0243 µM
UAAUAGUGUGUUAGGAUAUGCUGGUCGAAAGAUCAGCAGAAGGAACAUGAGGAUCACCCAUGUAGAGUAUUUUA | 0.0213 µM | 0.0624 µM |  | 
GUCUUUUUACAGAAGGUGUUUAACAUGAGGAUCACCCAUGUACAAAAGGUUAAAUUUGAUAAUAACAAGGAUAUGUACUAAUCA |  |  | 0.291 µM | 0.184 µM
